# According to ChEMBL document CHEMBL1138411, “Design, synthesis, and biological evaluation of 1,3-dioxoisoindoline-5-carboxamide derivatives as T-type calcium channel blockers” (Bioorg Med Chem Lett, 2007):
# Key:
# [1] = Inhibition of N-type calcium channel activity; parameters: species or system Homo sapiens
# Homo sapiens = species on record: Homo sapiens; assay: Selectivity index, ratio of IC50 for N-type calcium channel to IC50 for T-type calcium channel Cav3.1
# [2] = Cytotoxicity against HEK293 cells by MTT assay; assay type: cell-based; settings: human
# Method in brief: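 MTT viability read-out. Negative control was 0.1% DMSO and positive control was H2O2.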
# [3] = molecular target: Voltage-dependent T-type calcium channel subunit alpha-1G (Homo sapiens, UniProt O43497); assay: Inhibition of T-type calcium channel Cav3.1 expressed in HEK293 cells co-expressing alpha1G subunit and Kir2.1 potassium channel by patch-clamp assay; assay type: cell-based
# Chain of Voltage-dependent T-type calcium channel subunit alpha-1G (O43497 whole entry): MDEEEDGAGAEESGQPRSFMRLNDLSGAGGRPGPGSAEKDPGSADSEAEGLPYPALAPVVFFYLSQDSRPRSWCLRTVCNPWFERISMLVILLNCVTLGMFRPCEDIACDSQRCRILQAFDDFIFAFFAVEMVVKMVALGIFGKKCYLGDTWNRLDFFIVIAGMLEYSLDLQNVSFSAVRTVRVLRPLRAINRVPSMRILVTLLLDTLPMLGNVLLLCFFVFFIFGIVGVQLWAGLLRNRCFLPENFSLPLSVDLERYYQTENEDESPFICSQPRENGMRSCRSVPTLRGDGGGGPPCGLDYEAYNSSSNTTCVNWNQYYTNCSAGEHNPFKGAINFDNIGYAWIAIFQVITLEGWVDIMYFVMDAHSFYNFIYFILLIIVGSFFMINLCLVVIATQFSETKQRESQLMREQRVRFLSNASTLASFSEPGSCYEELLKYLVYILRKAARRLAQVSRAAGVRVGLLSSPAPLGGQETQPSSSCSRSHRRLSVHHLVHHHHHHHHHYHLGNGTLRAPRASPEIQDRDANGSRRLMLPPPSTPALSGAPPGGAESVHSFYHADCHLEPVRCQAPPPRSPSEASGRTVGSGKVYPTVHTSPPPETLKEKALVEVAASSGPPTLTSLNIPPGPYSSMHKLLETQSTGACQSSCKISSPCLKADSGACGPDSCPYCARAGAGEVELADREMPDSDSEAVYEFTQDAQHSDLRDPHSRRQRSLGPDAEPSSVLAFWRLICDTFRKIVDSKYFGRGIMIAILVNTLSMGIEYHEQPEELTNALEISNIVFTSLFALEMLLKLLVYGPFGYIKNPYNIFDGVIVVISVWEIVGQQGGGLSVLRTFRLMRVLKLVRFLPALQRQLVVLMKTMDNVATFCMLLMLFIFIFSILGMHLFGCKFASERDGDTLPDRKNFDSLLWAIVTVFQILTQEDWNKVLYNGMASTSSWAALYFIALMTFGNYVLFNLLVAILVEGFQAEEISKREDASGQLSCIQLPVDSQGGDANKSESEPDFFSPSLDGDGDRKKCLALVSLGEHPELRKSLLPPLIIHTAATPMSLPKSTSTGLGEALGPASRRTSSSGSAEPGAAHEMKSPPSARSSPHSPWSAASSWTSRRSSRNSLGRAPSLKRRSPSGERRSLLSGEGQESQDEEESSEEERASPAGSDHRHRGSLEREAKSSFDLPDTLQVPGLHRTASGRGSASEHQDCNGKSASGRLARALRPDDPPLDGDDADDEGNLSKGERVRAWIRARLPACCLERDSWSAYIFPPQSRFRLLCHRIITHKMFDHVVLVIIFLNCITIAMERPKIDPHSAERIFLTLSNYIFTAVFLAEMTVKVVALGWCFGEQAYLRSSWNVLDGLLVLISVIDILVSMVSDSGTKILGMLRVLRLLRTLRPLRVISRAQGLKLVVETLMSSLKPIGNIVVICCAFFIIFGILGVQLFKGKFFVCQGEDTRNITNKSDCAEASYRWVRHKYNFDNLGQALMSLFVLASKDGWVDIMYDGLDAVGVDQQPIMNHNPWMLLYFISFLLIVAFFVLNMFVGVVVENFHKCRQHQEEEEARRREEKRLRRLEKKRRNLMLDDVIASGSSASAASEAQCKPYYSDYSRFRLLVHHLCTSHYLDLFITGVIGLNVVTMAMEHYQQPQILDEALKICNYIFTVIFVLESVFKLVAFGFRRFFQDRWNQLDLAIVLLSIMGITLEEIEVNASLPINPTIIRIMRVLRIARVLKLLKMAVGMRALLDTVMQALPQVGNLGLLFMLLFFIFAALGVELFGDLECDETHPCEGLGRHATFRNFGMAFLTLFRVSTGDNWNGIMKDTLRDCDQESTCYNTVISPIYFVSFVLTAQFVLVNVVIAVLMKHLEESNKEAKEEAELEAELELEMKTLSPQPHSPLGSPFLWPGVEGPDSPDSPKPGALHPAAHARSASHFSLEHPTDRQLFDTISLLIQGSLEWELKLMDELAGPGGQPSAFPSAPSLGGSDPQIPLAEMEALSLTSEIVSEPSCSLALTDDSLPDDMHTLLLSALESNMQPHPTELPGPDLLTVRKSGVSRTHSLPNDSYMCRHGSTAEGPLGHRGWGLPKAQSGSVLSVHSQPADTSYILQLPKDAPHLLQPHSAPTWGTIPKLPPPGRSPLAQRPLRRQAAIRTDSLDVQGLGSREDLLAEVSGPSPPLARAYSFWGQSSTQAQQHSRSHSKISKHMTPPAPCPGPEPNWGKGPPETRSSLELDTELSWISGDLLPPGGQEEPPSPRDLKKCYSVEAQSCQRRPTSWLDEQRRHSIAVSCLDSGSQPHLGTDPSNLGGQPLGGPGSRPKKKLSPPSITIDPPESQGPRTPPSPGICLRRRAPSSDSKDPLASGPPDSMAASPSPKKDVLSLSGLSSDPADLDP
# Method in brief: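 Cells were HEK293 stably co-expressing Cav3.1 (α1G) and Kir2.1. Single-cell patch-clamp recording measured % inhibition of Ca2+ current at set compound concentrations, giving IC50 values. This was a secondary screen of compounds selected from a primary FDSS6000 fluorescence high-throughput assay.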
Structure (SMILES),IC50 [3],further results
O=C(NCCN1CCCCC1)c1ccc2c(c1)C(=O)N(Cc1ccc(Cl)cc1)C2=O,–,IC50 [1]: 33.4 µM; Ratio IC50 (Homo sapiens): 35; CC50 [2]: > 100 µM
Cc1ccc(CN2C(=O)c3ccc(C(=O)NCCCN4CCCCC4C)cc3C2=O)cc1 (stereo unspecified),3.53 µM,–
COc1ccc(CN2C(=O)c3ccc(C(=O)NCCN4CCCCC4)cc3C2=O)cc1,5.25 µM,–
Cc1ccc(CN2C(=O)c3ccc(C(=O)NCCN4CCCCC4)cc3C2=O)cc1,5.82 µM,–
COc1cccc(CN2C(=O)c3ccc(C(=O)NCCN4CCCCC4)cc3C2=O)c1,14.1 µM,–
O=C(NCCCN1CCCC1)c1ccc2c(c1)C(=O)N(Cc1ccc(Cl)cc1)C2=O,1.62 µM,–
CC1CCCCN1CCCNC(=O)c1ccc2c(c1)C(=O)N(Cc1ccc(Cl)cc1)C2=O (stereo unspecified),–,IC50 [1]: 54.7 µM; Ratio IC50 (Homo sapiens): 59; CC50 [2]: > 100 µM

# Second part, led by results:
IC50 [3],Structure (SMILES),further results
5.82 µM,O=C(NCCN1CCCCC1)c1ccc2c(c1)C(=O)N(Cc1ccccc1Cl)C2=O,–
22.8 µM,O=C(NCCN1CCCCC1)c1ccc2c(c1)C(=O)N(Cc1ccccc1)C2=O,–
4.09 µM,O=C(NCCN1CCCCC1)c1ccc2c(c1)C(=O)N(Cc1cccc(Cl)c1)C2=O,–
14.9 µM,O=C(NCCN1CCCCC1)c1ccc2c(c1)C(=O)N(Cc1ccccc1F)C2=O,–
8.88 µM,O=C(NCCN1CCCCC1)c1ccc2c(c1)C(=O)N(Cc1ccc(F)cc1)C2=O,–
